This is an account of results in ChEMBL document CHEMBL3232757, “Structure-activity relationships for withanolides as inducers of the cellular heat-shock response” (J Med Chem, 2014).

Structures are written as SMILES. Peptide text beside a SMILES is read from it. * marks the point of attachment. Cbz = O=C(OCc1ccccc1)*

For experiment [1], the target named is Heat shock 70 kDa protein 6 (Homo sapiens) (UniProt P17066). The experiment is described as follows: Induction of […] (unknown origin)-mediated heat shock response expressed in human 293T cells coexpressing GFP assessed as heat shock index after overnight incubation by luciferase reporter gene assay relative to control. The format is cell-based. An outline of the steps:
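293T cells transduced with a lentiviral EGFP–firefly luciferase fusion under HSP70B′ promoter elements, enriched by heat shock (42 °C, 1 h) plus FACS, then reverse-sorted to remove constitutive expressers. Cells in DMEM/10% FBS were seeded at 20 000/well and given serial dilutions next day, quadruplicate wells, overnight. Read by Steady-Glo luminescence. Index = [Log2(treated/control)]/concentration (μM) at maximal response.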
(In a reporter assay the amount or activity of a reporter protein is the signal.)

The nature of experiment [2]: Cytotoxicity against human NCI-H929 cells after 3 days by Alamar blue assay. The format is functional, cell-based. As to conditions: NCI-H929, 72 h. A general note: Alamar Blue is a resazurin reagent that responds to reducing activity.
The nature of experiment [3]: Cytotoxicity against human CHP100 cells assessed as inhibition of cell survival after 24 hrs by MTT assay. The experiment is classed as functional, cell-based. The following applies: CHP100, 24 h. In general terms: Tetrazolium dyes change colour on reduction, which living cells bring about.
Experiment [4] can be described thus: Cytotoxicity against human CHP100 cells assessed as inhibition of cell survival at 4 uM after 24 hrs by MTT assay relative to control. The format is functional. As to conditions: CHP100, 24 h.

Sequence of Heat shock 70 kDa protein 6 (Homo sapiens) (P17066 whole entry, the tested form may be a part): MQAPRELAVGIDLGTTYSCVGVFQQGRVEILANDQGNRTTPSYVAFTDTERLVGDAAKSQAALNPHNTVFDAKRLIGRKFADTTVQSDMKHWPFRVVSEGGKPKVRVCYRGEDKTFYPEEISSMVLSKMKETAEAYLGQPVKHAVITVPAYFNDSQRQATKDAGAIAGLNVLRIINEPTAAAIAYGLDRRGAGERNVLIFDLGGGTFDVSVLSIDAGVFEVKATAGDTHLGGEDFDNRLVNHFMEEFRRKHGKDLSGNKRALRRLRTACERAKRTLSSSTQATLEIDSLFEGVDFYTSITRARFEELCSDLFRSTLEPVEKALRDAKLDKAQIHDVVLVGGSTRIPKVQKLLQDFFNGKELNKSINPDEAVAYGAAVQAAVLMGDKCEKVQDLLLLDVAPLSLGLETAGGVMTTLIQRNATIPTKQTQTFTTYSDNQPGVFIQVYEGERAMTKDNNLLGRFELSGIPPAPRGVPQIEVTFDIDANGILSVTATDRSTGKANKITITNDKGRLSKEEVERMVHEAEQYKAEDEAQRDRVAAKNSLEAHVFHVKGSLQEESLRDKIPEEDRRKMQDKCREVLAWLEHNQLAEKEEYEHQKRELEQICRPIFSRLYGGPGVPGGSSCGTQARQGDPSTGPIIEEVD

As for `CC(=O)OCC1=C(C)C[C@H]([C@@H](C)[C@H]2CC[C@H]3[C@@H]4C[C@H](OC(C)=O)[C@]5(O)[C@@H](OC(C)=O)C=CC(=O)[C@]5(C)[C@H]4CC[C@]23C)OC1=O`, the fold change (FC) in experiment [1] stood at 0.74. Further, the IC50 (usually the concentration needed to halve the response being measured) in experiment [2] amounted to 2.29 µM.
For the compound `CC(=O)OCC1=C(C)C[C@H]([C@@H](C)[C@H]2CC[C@H]3[C@@H]4C[C@H]5O[C@]56[C@@H](OC(C)=O)C=CC(=O)[C@]6(C)[C@H]4C[C@@H](OC(C)=O)[C@]23C)OC1=O`, in experiment [3], the IC50 was 0.28 µM. In addition, the inhibition – broadly, the drop in the measured response relative to a control, in per cent – at 4 µM in experiment [4] was greater than 80%. Moreover, in experiment [1], the Activity result was “Dose-dependent effect” and the fold change (FC) came to 3.31. Moreover, the IC50 in experiment [2] was found to be 0.18 µM.
Consider `CC1=C(CO)C(=O)O[C@@H]([C@@H](C)[C@H]2CC[C@H]3[C@@H]4C[C@@H](O)[C@@]5(O)CC=CC(=O)[C@]5(C)[C@H]4CC[C@]23C)C1` [JABOROSALACTONE D], for which the fold change (FC) in experiment [1] amounted to 0. In addition, in experiment [2], the IC50 was greater than 10 µM.
Taken in the same sequence, the figures for `CC1=C(C)C(=O)O[C@@H]([C@](C)(O)[C@H]2CC[C@H]3[C@@H]4[C@@H]5O[C@@H]5[C@@]5(O)CC=CC(=O)[C@]5(C)[C@H]4CC[C@]23C)C1` [WITHANOLIDE A] were 0 and greater than 10 µM.
Taken in the same sequence, the figures for `CC1=C(CO)C(=O)O[C@@H]([C@@H](C)[C@H]2CC[C@H]3[C@@H]4CC=C5C[C@@H](O)C[C@H](O)[C@]5(C)[C@H]4CC[C@]23C)C1` were 0 and 4.96 µM.
As to `CC(=O)OCC1=C(C)C[C@H]([C@@H](C)[C@H]2CC[C@H]3[C@@H]4C[C@H]5O[C@]56[C@@H](O)C=CC(=O)[C@]6(C)[C@H]4CC[C@]23C)OC1=O`, the IC50 in experiment [3] worked out at 0.23 µM. The inhibition at 4 µM in experiment [4] is greater than 80%. Besides, in experiment [1], the Activity result is “Dose-dependent effect” and the fold change (FC) amounted to 3.81. The IC50 in experiment [2] came to 0.25 µM.
On to `CC1=C(COS(=O)(=O)O)C(=O)O[C@@H]([C@@H](C)[C@H]2CC[C@H]3[C@@H]4C[C@H]5O[C@]56[C@@H](O)C=CC(=O)[C@]6(C)[C@H]4CC[C@]23C)C1`, for which the fold change (FC) in experiment [1] came out at 0.2. The same compound registered an IC50 in experiment [2] of 3.32 µM.
On the same counts, the results for `CC(=O)OCC1=C(C)C[C@H]([C@@H](C)[C@H]2CC[C@H]3[C@@H]4[C@@H]5O[C@@H]5[C@@]5(O)CC=CC(=O)[C@]5(C)[C@H]4CC[C@]23C)OC1=O` are 0 and greater than 10 µM.
Turning to `CC1=C(C)C(=O)O[C@@H]([C@@H](C)[C@H]2CC[C@H]3[C@@H]4C[C@H]5O[C@]56[C@@H](O)C=CC(=O)[C@]6(C)[C@H]4CC[C@]23C)C1`, the IC50 in experiment [3] came out at 0.64 µM; in experiment [2], 0.88 µM. Further, in experiment [4], the inhibition at 4 µM is greater than 80%. Also, the fold change (FC) in experiment [1] stood at 0.52.
As to `CC(=O)O[C@H]1C=CC(=O)[C@]2(C)[C@H]3CC[C@]4(C)[C@@H]([C@H](C)[C@H]5CC(C)=C(C)C(=O)O5)CC[C@H]4[C@@H]3C[C@H]3O[C@]132`, the IC50 in experiment [3] came out at 0.76 µM; in experiment [2], 0.43 µM. In addition, the inhibition at 4 µM in experiment [4] was greater than 80%. Besides, the fold change (FC) in experiment [1] is 1.53.
On to `CC1=C(CO)C(=O)O[C@@H]([C@@H](C)[C@H]2CC[C@H]3[C@@H]4C[C@H]5O[C@]56[C@@H](O)[C@@H](n5cnc7c(N)ncnc75)CC(=O)[C@]6(C)[C@H]4CC[C@]23C)C1`, for which the fold change (FC) in experiment [1] came out at 0. Moreover, half-maximal inhibition in experiment [2] (IC50) required 0.61 µM.
On the same counts, the results for `CC1=C(CO)C(=O)O[C@@H]([C@@H](C)[C@H]2C[C@@H](O)[C@H]3[C@@H]4C[C@H]5O[C@]56[C@@H](O)C=CC(=O)[C@]6(C)[C@H]4CC[C@@]32C)C1` are 0 and 3.83 µM.
Turning to `CC(=O)OCC1=C(C)C[C@H]([C@@H](C)[C@H]2CC[C@H]3[C@@H]4CC=C5C(OC(C)=O)C=CC(=O)[C@]5(C)[C@H]4CC[C@]23C)OC1=O` (single isomer, unassigned), the IC50 is 0.53 µM in experiment [3] and 1.63 µM in experiment [2]. Moreover, the inhibition at 4 µM in experiment [4] was greater than 80%. The fold change (FC) in experiment [1] was 0.9.
Regarding `CC1=C(CO)C(=O)O[C@@H]([C@@H](C)[C@H]2CC[C@H]3[C@@H]4C[C@H]5O[C@]56[C@@H](O)[C@@H](O)CC(=O)[C@]6(C)[C@H]4CC[C@]23C)C1` [VISCOSALACTONE B], in experiment [1], the fold change (FC) was found to be 0. The compound also came in with an IC50 in experiment [2] greater than 10 µM.
As to `CC(=O)OCC1=C(C)C[C@H]([C@@H](C)[C@H]2CC[C@H]3[C@@H]4C[C@H]5O[C@]56[C@@H](O)[C@@H](OS(=O)(=O)O)CC(=O)[C@]6(C)[C@H]4CC[C@]23C)OC1=O`, the IC50 in experiment [3] worked out at 0.73 µM; in experiment [2] it was 1.12 µM. Besides, the inhibition at 4 µM in experiment [4] is greater than 80%. Besides, the fold change (FC) in experiment [1] amounted to 0.36.
On the same counts, the results for `CC(=O)OCC1=C(C)C[C@H]([C@@H](C)[C@H]2CC[C@H]3[C@@H]4C[C@H]5O[C@]56[C@@H](OC(C)=O)[C@@H](OS(=O)(=O)O)CC(=O)[C@]6(C)[C@H]4CC[C@]23C)OC1=O` are 0.39 µM, 1.04 µM, greater than 80% and 0.78.
On to `CC1=C(CO)C(=O)O[C@@H]([C@@H](C)[C@H]2CC[C@H]3[C@@H]4C[C@H]5O[C@]56C(=O)C=CC(=O)[C@]6(C)[C@H]4CC[C@]23C)C1`, for which, in experiment [1], the fold change (FC) came out at 0.79. This compound also displayed an IC50 in experiment [2] of 1.16 µM.
Consider `CC1=C(CO)C(=O)O[C@@H]([C@@H](C)[C@H]2CC[C@H]3[C@@H]4C[C@H]5O[C@]56[C@H](O)C=CC(=O)[C@]6(C)[C@H]4CC[C@]23C)C1`, for which the IC50 turned out to be 0.93 µM in experiment [3] and 0.28 µM in experiment [2]. For the same compound, the inhibition at 4 µM in experiment [4] is greater than 80%. The fold change (FC) in experiment [1] was 1.68.
On the same counts, the results for `CC1=C(CO)C(=O)O[C@@H]([C@@H](C)[C@H]2CC[C@H]3[C@@H]4C[C@H]5O[C@]56[C@@H](O)[C@@H](N=[N+]=[N-])CC(=O)[C@]6(C)[C@H]4CC[C@]23C)C1` are 0.81 µM, 1.65 µM, greater than 80% and 0.
`CC1=C(CO)C(=O)O[C@@H]([C@@H](C)[C@H]2CC[C@H]3[C@@H]4C[C@H]5O[C@]56[C@@H](O)C=CC(=O)[C@]6(C)[C@H]4C[C@@H](O)[C@]23C)C1`: in experiment [1], the fold change (FC) was 0. In experiment [2], this compound gave an IC50 of 4.3 µM.
On the same counts, the results for `CC1=C(COS(=O)(=O)O)C(=O)O[C@@H]([C@@H](C)[C@H]2CC[C@H]3[C@@H]4C[C@H]5O[C@]56[C@@H](OS(=O)(=O)O)C=CC(=O)[C@]6(C)[C@H]4CC[C@]23C)C1` are 0 and greater than 10 µM.
For the compound `CC1=C(CO)C(=O)O[C@@H]([C@@H](C)[C@H]2CC[C@H]3[C@@H]4C[C@H]5O[C@]56[C@@H](O)[C@@H](OS(=O)(=O)O)CC(=O)[C@]6(C)[C@H]4CC[C@]23C)C1`, the fold change (FC) in experiment [1] is 0. This compound gave an IC50 in experiment [2] of 5.25 µM.
Taken in the same sequence, the figures for `CC(=O)OCC1=C(C)C[C@H]([C@@H](C)[C@H]2CC[C@H]3[C@@H]4C[C@@H](OC(C)=O)[C@@]5(O)CC=CC(=O)[C@]5(C)[C@H]4CC[C@]23C)OC1=O` were 0 and greater than 10 µM.
Taken in the same sequence, the figures for `CC1=C(CO)C(=O)O[C@@H]([C@@H](C)[C@H]2CC[C@H]3[C@@H]4CC=C5[C@@H](O)C=CC(=O)[C@]5(C)[C@H]4CC[C@]23C)C1` were 0 and 5.09 µM.
In the case of `CC1=C(CO)C(=O)O[C@@H]([C@@H](C)[C@H]2CC[C@H]3[C@@H]4C[C@H]5O[C@]56[C@@H](O)CCC(=O)[C@]6(C)[C@H]4CC[C@]23C)C1`, the fold change (FC) in experiment [1] came to 0. The IC50 in experiment [2] was greater than 10 µM.
On the same counts, the results for `CC1=C(CO)C(=O)OC([C@@H](C)C2CCC3C4C(CC[C@@]32C)[C@@]2(C)C(=O)C=CC[C@]2(O)[C@H]2O[C@@H]42)C1` (stereo partly drawn) are 0 and greater than 10 µM.
On the same counts, the results for `CC(C)C[C@@H](C=O)NC(=O)[C@H](CC(C)C)NC(=O)[C@H](CC(C)C)NC(=O)OCc1ccccc1` [MG-132] (Cbz-Leu-Leu-Leu-aldehyde) are 0.71 and 0.17 µM.
On the same counts, the results for `CCCCO[C@H]1CC(=O)[C@]2(C)[C@H]3CC[C@]4(C)[C@@H]([C@H](C)[C@H]5CC(C)=C(CO)C(=O)O5)CC[C@H]4[C@@H]3C[C@H]3O[C@]32[C@H]1O` are 0 and 8.74 µM.
`CC1=C(CO)C(=O)O[C@@H]([C@@H](C)[C@H]2CC[C@H]3[C@@H]4C[C@H](O)[C@]5(O)[C@@H](O)C=CC(=O)[C@]5(C)[C@H]4CC[C@]23C)C1`: in experiment [1], the fold change (FC) came to 0. The IC50 in experiment [2] was greater than 10 µM.
